Entries after “also recorded” stand apart in the source; their conditions may differ.
Experiments:
SmTGR [1] = target: T1, SmTGR (Schistosoma mansoni, UniProt Q962Y6); test: SmTGR enzymatic assay; assay type: biochemical
T1 sequence (Q962Y6 1-598): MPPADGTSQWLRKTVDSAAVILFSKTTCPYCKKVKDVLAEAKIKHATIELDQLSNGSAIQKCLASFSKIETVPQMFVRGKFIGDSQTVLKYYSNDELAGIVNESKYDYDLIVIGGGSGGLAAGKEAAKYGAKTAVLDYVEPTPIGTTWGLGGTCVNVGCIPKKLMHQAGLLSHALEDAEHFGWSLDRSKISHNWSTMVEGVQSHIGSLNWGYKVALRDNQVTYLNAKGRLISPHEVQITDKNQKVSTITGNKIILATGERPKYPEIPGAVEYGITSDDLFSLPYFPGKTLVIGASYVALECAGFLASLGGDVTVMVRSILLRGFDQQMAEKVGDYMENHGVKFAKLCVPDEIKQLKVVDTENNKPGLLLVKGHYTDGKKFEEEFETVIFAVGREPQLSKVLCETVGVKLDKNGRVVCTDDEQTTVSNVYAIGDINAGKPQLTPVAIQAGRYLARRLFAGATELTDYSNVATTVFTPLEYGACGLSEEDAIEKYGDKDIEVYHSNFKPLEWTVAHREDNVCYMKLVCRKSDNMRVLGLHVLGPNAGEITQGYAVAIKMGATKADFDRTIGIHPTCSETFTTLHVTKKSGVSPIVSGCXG

Mammalian TrxR [2] = details: ref Bioassays AID 588453 and AID 588456, cited from earlier work
adult worms = test: Schistosomicidal activity against ex vivo adult worms; design: species or system Schistosoma mansoni
Outline: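 Adult Schistosoma mansoni were perfused from mice seven weeks after infection. They were cultured for 24 hr in RPMI with 10% fetal calf serum, 10 mM glutamine and 1X penicillin/streptomycin before test compound was added. Untreated worms served as controls. Worms were checked daily and scored dead when no movement was seen.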

hGR = target: T2, hGR (Homo sapiens, UniProt P00390); test: Activity against human glutathione reductase; assay type: biochemical; details: results not shown
T2 sequence (P00390 44-522): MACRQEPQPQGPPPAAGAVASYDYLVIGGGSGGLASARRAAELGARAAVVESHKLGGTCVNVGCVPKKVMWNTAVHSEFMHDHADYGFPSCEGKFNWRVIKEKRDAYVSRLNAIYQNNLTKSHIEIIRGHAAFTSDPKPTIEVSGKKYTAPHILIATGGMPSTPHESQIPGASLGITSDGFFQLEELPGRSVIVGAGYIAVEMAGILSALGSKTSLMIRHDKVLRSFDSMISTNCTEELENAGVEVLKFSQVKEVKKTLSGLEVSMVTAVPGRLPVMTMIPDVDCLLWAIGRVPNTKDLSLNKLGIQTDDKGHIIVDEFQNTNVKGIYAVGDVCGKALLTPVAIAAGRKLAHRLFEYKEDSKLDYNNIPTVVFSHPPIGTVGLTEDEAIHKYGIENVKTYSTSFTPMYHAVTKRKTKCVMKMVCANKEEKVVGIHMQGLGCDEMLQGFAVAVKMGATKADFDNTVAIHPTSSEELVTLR

Mammalian TrxR [3] = test: Mammalian TrxR inhibition; assay type: biochemical; details: in words
schistosomula = test: Schistosomicidal activity against ex vivo schistosomula; design: species or system Schistosoma mansoni
Outline: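 Schistosomula were made by mechanical transformation of cercariae from infected Biomphalaria glabrata, then isolated on a Percoll gradient. They were cultured for 24 hr in M-199 with 10% fetal calf serum before test compound was added. Untreated larvae served as controls. Survival was followed by daily observation, and larvae without movement were scored dead.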

SmTGR [4] = target: T1, SmTGR; test: Steady state experiments varying NADPH at saturating DTNB; assay type: biochemical
[5] = tested on: TGR activity in treated worms; test: Inhibition of TGR in treated ex vivo worms; design: species or system Schistosoma mansoni; details: adult worms cultured with 50 μM compound, versus DMSO-treated worms
[6] = Behaviour of compound in worm culture medium; assay type: physicochemical

`O=C(O)c1ccc2ccccc2c1` [CID: 7123, 2-Naphthoic acid] showed an IC50 (SmTGR [1]) of 1100 µM.

In the case of `O=C(O)c1ccc2ncccc2n1` [CID: 12426408, 1,5-Naphthyridine-2-carboxylic acid], the IC50 (SmTGR [1]) is reported as 2600 µM.

In the case of `O=C(O)c1ccc(CN2CCN(CCO)CC2)nc1` [CID: 80159879, 6-((4-(2-Hydroxyethyl)piperazin-1-yl)methyl)nicotinic acid], the IC50 (SmTGR [1]) is reported as 4400 µM.

For `O=C(O)c1ccc2cccnc2n1` [Compound 1, 1,8-naphthyridine-2-carboxylate], the “Inhibition of mammalian hTrxR (in words)” value (Mammalian TrxR [2]) is given as “does not inhibit; also recorded: undetectable inhibition”, the “Mammalian TrxR IC50” value (Mammalian TrxR [2]) is given as “Inactive” and the Adult worms killed (adult worms; 10 μM, in five days) is given as 0%. The Adult worms killed (adult worms; 50 μM, in five days) was 13%, the “Activity against hGR” value (hGR) was “no detectable activity” and the “Selectivity for SmTGR over hTrxR” value (Mammalian TrxR [3]) was “high selectivity”. The Schistosomula killed (schistosomula; 10 μM, in five days) was 0%, the Schistosomula killed (schistosomula; 50 μM, in five days) was 11% and the “Inhibition mechanism versus NADPH” value (SmTGR [4]; NADPH 0.01 to 1 mM, DTNB 3 mM) was “mixed competitive inhibition mechanism”. For the same molecule, the “KIS, binding of inhibitor to NADPH-bound enzyme (estimated)” value (SmTGR [4]; at 3 mM DTNB) was 4.8 mM.

With `OCCN1CCN(CCO)CC1` [Compound 2, 1,4-bis(2-hydroxyethyl)piperazine] the “SmTGR IC50” value (SmTGR [1]; 6-His-tagged SmTGRwt 20 nM, 10 min preincubation with NADPH 100 μM, DTNB 3 mM) was “inactive”.

Work on `NCCCCN1CCN(CCO)CC1` [Compound 3, 2-[4-(4-aminobutyl)piperazin-1-yl]ethanol] yielded an IC50 (SmTGR [1]) of over 10000 µM.

Work on `O=S(=O)(O)CCN1CCN(CCO)CC1` [Compound 4, 4-(2-Hydroxyethyl)-1-piperazineethanesulfonic acid] yielded an IC50 (SmTGR [1]) of 3300 µM.

For `OCCN1CCN(Cc2cc(Cl)c3cccnc3c2O)CC1` [Compound 5, 5-chloro-7-((4-(2-hydroxyethyl)piperazin-1-yl)methyl)quinolin-8-ol], the “Inhibition of mammalian hTrxR (in words)” value (Mammalian TrxR [2]) is listed as “undetectable inhibition”, the “Mammalian TrxR IC50” value (Mammalian TrxR [2]) is listed as “Inactive” and the Adult worms killed (adult worms; 10 μM, in five days) is listed as 27%. For the same molecule, the Adult worms killed (adult worms; 50 μM, in five days) was 88%, the “GR (GSH disulfide reduction) activity in treated worms” value [5] was “significant inhibition” and the “TrxR (DTNB reduction) activity in treated worms” value [5] was “significant inhibition”. For the same molecule, the IC50 (SmTGR [1]) was 120 µM, the “Selectivity for SmTGR over hTrxR” value (Mammalian TrxR [3]) was “high selectivity” and the Schistosomula killed (schistosomula; 10 μM, in five days) was 80%. The Schistosomula killed (schistosomula; 50 μM, in 24 hr) was “killed all schistosomula”.

In the case of `CCOC(=O)c1c(C)oc2c1c(CN1CCN(CCO)CC1)c(O)c1ccccc12` [Compound 6, ethyl 5-hydroxy-4-{[4-(2-hydroxyethyl)piperazin-1-yl]methyl}−2-methylnaphtho[1,2-b]furan-3-carboxylate], the “Solubility behaviour in culture medium” value [6] is listed as “initially precipitated in the culture medium then slowly dissolved over the following hours”, the IC50 (Mammalian TrxR [2]; read-out: Mammalian TrxR IC50) is listed as 1.12 µM and the Adult worms killed (adult worms; 10 μM, in five days) is listed as 9%. The Adult worms killed (adult worms; 50 μM, in four days) was 100%, the “GR (GSH disulfide reduction) activity in treated worms” value [5] was “significant inhibition” and the “TrxR (DTNB reduction) activity in treated worms” value [5] was “significant inhibition”. For the same molecule, the IC50 (SmTGR [1]) was 0.06 µM, the “Fold more potent than 5 (SmTGR IC50)” value (SmTGR [1]; IC50 of 6 compared with IC50 of 5) was 2000 fold and the “Selectivity for SmTGR over hTrxR” value (Mammalian TrxR [3]) was “high selectivity”. The Schistosomula killed (schistosomula; 10 μM, in five days) was 100% and the Schistosomula killed (schistosomula; 50 μM, in 24 hr) was “killed all schistosomula”.
